From ChEMBL document CHEMBL1123189, “4-Aroyl-1,3-dihydro-2H-imidazol-2-ones: a new class of cardiotonic agents. 2. Effect of 4-pyridoyl substituents and related compounds” (1986) come the findings set out here.

Assay type in all cases: functional, Canis lupus familiaris
Assay [1] has as its system Canis familiaris. Briefly: Compound was tested for inotropic activity by measuring the concentration required to increase heart rate by 15% in the anesthetized dog after intravenous administration. In a few lines: (§1)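 Anesthetized dogs, one compound per animal, stabilized at least 30 min after surgery. Contractile force from a Walton-Brodie strain gauge arch sutured to the left ventricle, heart rate from lead II EKG, aortic pressure via femoral cannula. Readings at 5- to 10-min intervals before and after iv injection of at least three doses, with return to baseline between doses. Equieffective doses extrapolated from dose-response curves; means with 95% confidence intervals.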

Assay [2] relates to Canis familiaris. Kind of assay: Compound was tested for inotropic activity by measuring the concentration required to mean blood pressure by 20% in the anesthetized dog after intravenous administration. The essentials:
as §1

Assay [3] concerns Canis familiaris. Briefly: Compound was tested for inotropic activity by measuring the concentration required to increase cardiac contractile force by 30% in the anesthetized dog after intravenous administration. The essentials: as §1

With `CCc1[nH]c(O)nc1C(=O)c1cnccc1Cl`, the figures for the Equieffective dose in the assay on Canis familiaris [1], in the assay on Canis familiaris [2] and with Canis familiaris [3] were 11.8 mg/kg, 7.03 mg/kg and 0.56 mg/kg, respectively.

As to `Cc1[nH]c(O)nc1C(=O)c1ccncc1`, the results for the Equieffective dose in the assay on Canis familiaris [1], with Canis familiaris [2] and with Canis familiaris [3] were 3.37 mg/kg, 2.58 mg/kg and 0.13 mg/kg, respectively.

On to `CCc1[nH]c(O)nc1C(=O)c1cc[n+]([O-])cc1`, for which the Equieffective dose in the assay on Canis familiaris [1], in the assay with Canis familiaris [2] and in the assay on Canis familiaris [3] was over 1 mg/kg each time.

In the case of `Cc1[nH]c(O)nc1C(=O)c1cccnc1Cl`, the Equieffective dose in the assay with Canis familiaris [1] was 5.1 mg/kg; in the assay with Canis familiaris [2], over 10 mg/kg; in the assay on Canis familiaris [3] it was 0.47 mg/kg.

For `CCc1[nH]c(O)nc1C(=O)c1ccccn1`, the Equieffective dose with Canis familiaris [1] was 0.83 mg/kg; in the assay with Canis familiaris [2], over 3 mg/kg; in the assay on Canis familiaris [3] it was 0.2 mg/kg.

In the case of `Cc1[nH]c(O)nc1C(=O)c1ccccn1`, the values for the Equieffective dose in the assay with Canis familiaris [1], with Canis familiaris [2] and in the assay on Canis familiaris [3] were 3.29 mg/kg, 1.91 mg/kg and 1.57 mg/kg, respectively.

`CCc1[nH]c(O)nc1C(=O)c1cccnc1`: the Equieffective dose is over 3 mg/kg in the assay on Canis familiaris [1], over 3 mg/kg in the assay on Canis familiaris [2] and 0.22 mg/kg in the assay with Canis familiaris [3].

For the molecule `Cc1[nH]c(O)nc1C(=O)c1cccnc1`, the Equieffective dose in the assay with Canis familiaris [1] is over 3 mg/kg; in the assay with Canis familiaris [2] it was over 3 mg/kg; with Canis familiaris [3] it was 0.64 mg/kg.

In the case of `CCc1[nH]c(=O)[nH]c1C(=O)c1ccncc1` [PIROXIMONE], the Equieffective dose was determined as 0.42 mg/kg in the assay on Canis familiaris [1], 1.7 mg/kg in the assay on Canis familiaris [2] and 0.07 mg/kg with Canis familiaris [3].

With `CCCc1[nH]c(O)nc1C(=O)c1ccncc1`, the Equieffective dose in the assay on Canis familiaris [1] was 3.38 mg/kg; with Canis familiaris [2], over 3 mg/kg; in the assay on Canis familiaris [3], 1.7 mg/kg.

Turning to `CCc1[nH]c(O)nc1C(=O)c1cccnc1Cl`, the Equieffective dose was over 3 mg/kg with Canis familiaris [1], over 3 mg/kg in the assay with Canis familiaris [2] and 0.31 mg/kg in the assay on Canis familiaris [3].
